One may read the Ki as the equilibrium dissociation constant of an inhibitor or competing ligand from its target.

Assay [1] concerns the target 5-hydroxytryptamine receptor 7 (Rattus norvegicus, UniProt P32305). Kind of assay: Displacement of [3H]LSD from rat recombinant 5HT7 receptor expressed in HEK293 cells. Type of assay: cell-based. In outline: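 Membranes (30 µg) incubated 60 min at 37 °C with 2.5 nM [3H]LSD and 6–9 test concentrations in 50 mM Tris, 10 mM MgCl2, 0.5 mM EDTA, pH 7.4. Stopped by GF/A filtration (0.5% PEI pre-soak), cold-buffer washes; nonspecific binding defined by 10 µM 5-CT. Ki by nonlinear curve fit and Cheng–Prusoff; mean ± SEM of three experiments in triplicate.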
(In general: In a radioligand displacement assay an active substance lowers the binding of a labelled ligand.)

Assay [2] deals with 5-hydroxytryptamine receptor 1A (Homo sapiens) (UniProt P08908). Kind of assay: Displacement of [3H]-8-OH-DPAT from human recombinant 5HT1A receptor expressed in HEK293 cells.
Sequence of 5-hydroxytryptamine receptor 1A (Homo sapiens) (P08908 whole entry, looked up): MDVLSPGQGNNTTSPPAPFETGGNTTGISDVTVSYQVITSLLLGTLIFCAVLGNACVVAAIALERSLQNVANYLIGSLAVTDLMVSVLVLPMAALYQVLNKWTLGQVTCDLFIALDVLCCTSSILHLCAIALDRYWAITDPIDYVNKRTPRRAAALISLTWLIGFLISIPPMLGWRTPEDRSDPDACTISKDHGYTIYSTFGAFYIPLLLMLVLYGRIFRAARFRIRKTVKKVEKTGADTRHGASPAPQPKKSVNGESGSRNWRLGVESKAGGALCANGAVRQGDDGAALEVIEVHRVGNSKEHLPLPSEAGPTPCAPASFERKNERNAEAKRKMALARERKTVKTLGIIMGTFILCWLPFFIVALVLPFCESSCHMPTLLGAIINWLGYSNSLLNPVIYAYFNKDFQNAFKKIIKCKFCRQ

Sequence of 5-hydroxytryptamine receptor 7 (P32305 whole entry): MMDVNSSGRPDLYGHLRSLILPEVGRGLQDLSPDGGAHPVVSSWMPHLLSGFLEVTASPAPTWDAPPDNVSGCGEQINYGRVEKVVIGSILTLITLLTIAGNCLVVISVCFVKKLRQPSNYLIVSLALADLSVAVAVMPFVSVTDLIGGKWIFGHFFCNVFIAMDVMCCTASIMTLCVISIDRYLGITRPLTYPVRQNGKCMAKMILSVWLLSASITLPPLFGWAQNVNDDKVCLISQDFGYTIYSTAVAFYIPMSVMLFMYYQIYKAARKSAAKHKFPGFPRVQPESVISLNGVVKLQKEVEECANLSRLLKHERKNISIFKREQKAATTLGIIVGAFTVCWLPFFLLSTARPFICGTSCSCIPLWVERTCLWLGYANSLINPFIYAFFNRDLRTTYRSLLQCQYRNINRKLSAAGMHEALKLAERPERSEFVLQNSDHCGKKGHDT

With `COc1ccccc1N1CCN(CCc2cccc(OCCCOc3cccc(CCN4CCN(c5ccccc5OC)CC4)c3)c2)CC1`, the Ki in assay [1] was determined as 25 nM; in assay [2], 5.6 nM.

For `COc1ccccc1N1CCN(CCc2cccc(OC(=O)COCC(=O)Oc3cccc(CCN4CCN(c5ccccc5OC)CC4)c3)c2)CC1`, the inhibition constant Ki in assay [1] came to 43 nM; in assay [2] it was 2.74 nM.

Turning to `COc1ccccc1N1CCN(CCc2cccc(OCCCCCCCCOc3cccc(CCN4CCN(c5ccccc5OC)CC4)c3)c2)CC1`, the Ki worked out at 573 nM in assay [1] and 4.8 nM in assay [2]. For the compound `COc1ccccc1N1CCN(CCc2cccc(OCCOc3cccc(CCN4CCN(c5ccccc5OC)CC4)c3)c2)CC1`, the Ki in assay [1] was found to be 41.1 nM; in assay [2], 2.2 nM.

As for `COc1ccccc1N1CCN(CCc2cccc(OCCCCCCCCCCOc3cccc(CCN4CCN(c5ccccc5OC)CC4)c3)c2)CC1`, the Ki in assay [1] worked out at 258 nM; in assay [2], 28.3 nM. For `COc1ccccc1N1CCN(CCc2cccc(OCCCCCCOc3cccc(CCN4CCN(c5ccccc5OC)CC4)c3)c2)CC1`, the Ki is 42.6 nM in assay [1] and 1.6 nM in assay [2]. Turning to `COc1ccccc1N1CCN(CCc2cccc(OCCCCCOc3cccc(CCN4CCN(c5ccccc5OC)CC4)c3)c2)CC1`, the Ki in assay [1] was determined as 120 nM; in assay [2] it was 1.74 nM. Regarding `COc1ccccc1N1CCN(CCc2cccc(OCCCCCCCCCCCCOc3cccc(CCN4CCN(c5ccccc5OC)CC4)c3)c2)CC1`, in assay [2], the Ki turned out to be 253 nM. For the compound `COc1ccccc1N1CCN(CCc2cccc(OCCCCOc3cccc(CCN4CCN(c5ccccc5OC)CC4)c3)c2)CC1`, the Ki turned out to be 28.5 nM in assay [1] and 0.9 nM in assay [2]. The corresponding values for `COc1ccccc1N1CCN(CCc2cccc(OCCOCCOc3cccc(CCN4CCN(c5ccccc5OC)CC4)c3)c2)CC1` are 37 nM and 0.62 nM.

Source of the values: ChEMBL document CHEMBL1140003, “Bivalent ligand approach on 4-[2-(3-methoxyphenyl)ethyl]-1-(2-methoxyphenyl)piperazine: synthesis and binding affinities for 5-HT(7) and 5-HT(1A) receptors” (Bioorg Med Chem, 2007).
